Bioassay records from PubChem.
S1P4 ag: S1P4 receptor agonists, primary screen, cell-based | S1P4-expressing cell line, agonist reporter assay | 220,000 compounds, 0.35% hits | activation, % at 4.98 µM | Sphingosine 1-phosphate receptor 4 (Homo sapiens), O95977 | AID 1509, 2009; in the data active = activation above about 11%;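 also: 0% = DMSO vehicle and 100% = reference agonist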
Target sequence (O95977 whole entry, looked up): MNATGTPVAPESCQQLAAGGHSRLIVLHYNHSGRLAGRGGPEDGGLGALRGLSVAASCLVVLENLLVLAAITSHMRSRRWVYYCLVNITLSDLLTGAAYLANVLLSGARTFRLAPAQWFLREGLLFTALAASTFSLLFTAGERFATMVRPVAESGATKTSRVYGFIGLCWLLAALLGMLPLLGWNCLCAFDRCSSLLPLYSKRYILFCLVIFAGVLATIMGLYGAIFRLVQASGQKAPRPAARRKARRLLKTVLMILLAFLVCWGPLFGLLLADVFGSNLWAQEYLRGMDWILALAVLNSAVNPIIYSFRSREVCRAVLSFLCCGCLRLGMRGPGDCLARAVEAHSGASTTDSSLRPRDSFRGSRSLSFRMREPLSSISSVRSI
S1P4 antagonist: S1P4 receptor antagonists, primary screen, cell-based. Sphingosine 1-phosphate receptor 4 (Homo sapiens), O95977. S1P4-expressing cells, antagonist mode, reporter read-out. inhibition, % at 4.98 µM. 220,000 compounds, 0.26% hits. AID 1510, 2009; in the data active = inhibition above about 29%;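 also: 0% = wells stimulated with agonist and 100% = vehicle wells without agonist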
Biofilm kill mix: clotrimazole potentiators killing C. albicans biofilm, primary screen, 4-compound mixtures; inhibition, % at 7.6 µM; C. albicans biofilm persisters + clotrimazole, fluorescence viability; primary screen in compound mixtures of four per well; 120,000 compounds, 0.02% hits;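 active = inhibition above 30.3% in the primary screen of four-compound pools, then above 30% when the compound was retested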;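 also: compounds exposed to preformed 24 h biofilms for 48 h; 0% = untreated biofilm control and 100% = clotrimazole plus chlorhexidine kill blank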
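Test system: C. albicans biofilms. Buffer or medium: RPMI/MOPS medium, pH 7.0. Timing: 48 h compound exposure at 37 °C. Technique: Alamar Blue fluorescence. Evaluation: percent inhibition of biofilm viability.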
Efa HMGR inh: inhibitors of E. faecalis class II HMGR, primary screen, biochemical, Enterococcus faecalis | purified E. faecalis HMGR, NADPH absorbance 340 nm kinetic | inhibition, % at 10 µM | 190,000 compounds, 0.41% hits;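 active = inhibition above a set limit, the median over all tested compounds plus 3 SD, cut at about 9.5% in these data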;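 also: enzyme runs in reverse so mevalonate oxidation gives rising NADPH absorbance; 0% = complete reaction with DMSO and 100% = background rate lacking mevalonate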
Rad51 HR inh: human RAD51 strand exchange inhibitors, primary screen, biochemical, fluorescence. DNA repair protein RAD51 homolog 1 (Homo sapiens), Q06609. AID 1385, 2008. inhibition, % at 10 µM. hRad51 DNA strand exchange, fluorescence dequenching. 200,000 compounds, 0.085% hits;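 active = inhibition above 40% at the single screening dose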;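 also: 0% = DMSO control wells and 100% = blanks with heterologous ssDNA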
Target sequence (Q06609 whole entry, looked up): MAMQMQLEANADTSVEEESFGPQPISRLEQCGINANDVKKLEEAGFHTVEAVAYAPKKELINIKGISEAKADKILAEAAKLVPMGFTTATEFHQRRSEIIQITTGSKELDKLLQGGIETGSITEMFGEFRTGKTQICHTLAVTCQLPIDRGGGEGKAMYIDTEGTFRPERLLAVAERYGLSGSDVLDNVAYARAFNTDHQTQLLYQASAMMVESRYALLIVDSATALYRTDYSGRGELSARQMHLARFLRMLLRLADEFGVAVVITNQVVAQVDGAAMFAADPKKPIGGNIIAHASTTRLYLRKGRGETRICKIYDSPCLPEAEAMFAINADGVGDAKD
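Test system: preformed human Rad51 ssDNA filaments; also added: Donor/quencher-labelled 47-bp dsDNA substrate; doses: 10 µM final, single point; times: 37 °C 15-min filament assembly, 30-min compound preincubation, 15-min exchange; detection: FRET fluorescence dequenching, excitation 485 nm, emission 520 nm; read-out basis: Fluorescence-based percent inhibition, control- and blank-normalised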
S1P3 antag: S1P3 receptor antagonists, primary screen, cell-based; CHO S1P3 NFAT-BLA reporter, FRET fluorescence, antagonist mode; Sphingosine 1-phosphate receptor 3 (Homo sapiens), Q99500; AID 485, 2006; inhibition, % at 4.98 µM; 170,000 compounds, 0.27% hits;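 active = inhibition above the plate cutoff, the mean inhibition of test wells on that plate plus 3 SD, cut at about 28% in these data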;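 also: cells challenged with S1P at its EC80 of 0.8 µM; blue over green emission ratio from cleaved BLA substrate after 4 h stimulation; 0% = S1P-stimulated wells and 100% = unstimulated DMSO-only wells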
Numbers without * were called inactive; x = not tested or not shown; ! = repeats disagree. An excerpt weighted towards active compounds, which were near 1.2% of everything screened.

SMILES | S1P4 ag | S1P4 antagonist | Biofilm kill mix | Efa HMGR inh | Rad51 HR inh | S1P3 antag
O=C(CN1C(=O)C2CCCCC2C1=O)Nc1nccs1 (stereo not drawn) | -1 | -4 | 10 | -4 | 4 | -2
Cc1nc2ccc(NC(=O)c3ccc(Cl)s3)cc2s1 | -3 | -7 | x | 3 | 1 | 56*
Cc1ccccc1NC(=O)C(c1ccccc1)C1CCCC1 (stereo not drawn) | 0 | 14 | -8 | 0 | -2 | 4
CCC1Oc2ccccc2N(CC(=O)NCc2ccco2)C1=O (stereo not drawn) | 5 | 4 | 17 | 41* | 0 | -8
CN(C)CCCNC(=O)/C(=C\c1ccc(-c2ccc(Br)cc2)o1)NC(=O)c1ccccc1 | -1 | -4 | 9 | -4 | 5 | -17
CCOc1ccc(C(=O)NCC2CCCO2)cc1OCC (stereo not drawn) | 3 | -8 | 4 | 13* | -2 | -1
O=C(Oc1cccc2cccnc12)c1ccc2c(c1)OCCO2 | 0 | -20 | x | -1 | 4 | 61*
CCc1nnc(NC(=O)CSc2nnc(Cc3cc(=O)[nH]c(=O)[nH]3)n2-c2ccc(OC)cc2)s1 | 0 | -14 | -6 | 1 | -8 | -18
[O-][n+]1cccc2c(Br)cc(Br)c(O)c21 | 2 | -16 | 18 | 9.9* | 3 | 2
COc1ccc(/C=N/Nc2nc(Nc3ccccc3)nc(N3CCCC3)n2)cc1 | 1 | -21 | 12 | 11* | -1 | 0
COc1cccc(/C=C/C(=O)c2cccc([N+](=O)[O-])c2)c1OC | 3 | 7 | 2 | -8 | 80* | -1
COc1cc(C2C(C#N)=C(N)Oc3cc4c(cc32)OCO4)cc(OC)c1OC (stereo not drawn) | -4 | 18 | 8 | -6 | x | 17
O=C1/C(=C/c2ccccc2)CSc2sccc21 | -6 | 2 | x | 1 | 10 | x
CCN1/C(=C2\SC(=S)N(Cc3ccccc3)C2=O)Sc2ccccc21 | 1 | 6 | 7 | -2 | -24 | -4
N#CC1=C(N)Oc2cc3c(cc2C1c1ccc(Cl)cc1)OCO3 (stereo not drawn) | 0 | -1 | x | -8 | -1 | 72*
CCN(CC)C(=S)NCCc1ccccc1 | 0 | -15 | 12 | 12* | -21 | -9
CCCCCC(=O)Nc1cccc2ccccc12 | 3 | -25 | 12 | -2 | 43* | -21
O=C(N/N=C/c1ccc(-c2cccc([N+](=O)[O-])c2)o1)[C@H]1C[C@@H]1c1ccccc1 | -2 | 0 | 15 | 1 | 7 | 13
CCCCOc1ccc(CSC(CC(=O)O)C(=O)O)cc1 (stereo not drawn) | 1 | -16 | x | -4 | -1 | x
O=C(Nc1cccc2ccccc12)c1ccccc1 | 0 | 7 | 20 | x | -5 | -6
O=C(NCC(=O)N(Cc1cccs1)C(C(=O)NC1CCCC1)c1ccncc1)c1ccco1 (stereo not drawn) | 1 | -3 | x | 33* | -5 | 4
COc1ccc(/C=N/NC(=O)C(C)Sc2ccccn2)cc1[N+](=O)[O-] (stereo not drawn) | 1 | -8 | 15 | 15* | 6 | 5
CCCN1C(=O)/C(=C/c2cc(C)n(C)c2C)SC1=Nc1ccc(OCC)cc1 | 1 | -12 | x | 3 | 5 | x
Nc1nonc1-n1nnc(C(=O)O)c1-c1cccs1 | 1 | -15 | x | 10* | 1 | 10
Cc1nc(N(C)C)c2sc(=S)n(-c3ccccc3)c2n1 | -1 | -3 | 14 | -4 | 22 | -17
SMILES | S1P4 ag | S1P4 antagonist | Biofilm kill mix | Efa HMGR inh | Rad51 HR inh | S1P3 antag
CN(C[C@@H](Cc1cccc2ccccc12)N(C[C@H](Cc1ccccc1)N(CCc1ccccc1)N=O)N=O)N=O | 0 | -2 | 15 | 12* | -10 | 6
FC(F)(F)c1cccc(NC(=S)NNC(=S)Nc2cccc(C(F)(F)F)c2)c1 | 1 | -11 | 15 | x | 9 | 2
COc1ccc(C)c2sc(N(CCCN(C)C)C(=O)c3ccc(S(=O)(=O)N(C)C)cc3)nc12 | 0 | 2 | 16 | -3 | 47* | -4
COc1ccc(NC(C)c2cc(Cl)ccc2O)cc1 (stereo not drawn) | -2 | 3 | x | -3 | -7 | 63*
Cc1ccc(C(=O)NCCc2nnc(SCC(=O)Nc3nc(-c4ccccc4)cs3)n2C)cc1 | 0 | 3 | 12 | 0 | -1 | x
CCn1cc(/C=N/NS(=O)(=O)c2ccc(OC)cc2)c(C)n1 | 1 | -13 | x | -2 | 45* | x
C=CCNC(=O)c1ccc(N(C)S(=O)(=O)c2ccc(OC)cc2)cc1 | -3 | -29 | x | -4 | 2 | x
Cc1ccc(C(=O)N/N=C/C=C/c2ccccc2)o1 | -1 | -5 | 21 | 11* | 0 | -1
COc1cc(C2C3=C(CCCC3=O)Nc3ccc4ncccc4c32)ccc1O (stereo not drawn) | 0 | -6 | 14 | -3 | -8 | -4
CC(Nc1ccccc1)c1cc(Cl)ccc1O (stereo not drawn) | 0 | -3 | 9 | -5 | 12 | x
Cc1ccc(NC(=O)C(OC(=O)c2ccc(NC(N)=O)cc2)c2ccccc2)cc1Cl (stereo not drawn) | 4 | -17 | 10 | 3 | -3 | -5
O=C(Cn1c(=O)oc2ccccc21)NCCc1ccccc1Cl | 1 | -21 | 14 | -7 | -10 | 21
NS(=O)(=O)c1ccc(CCNc2ncnc3sccc23)cc1 | 4 | -35 | x | -5 | -3 | -29
CCOc1ccccc1N1CCN(C(=O)CC(C)(C)C)CC1 | 1 | -16 | 13 | 11* | -5 | 1
COCCCn1c(SCc2nnc(-c3ccc(OC)c(OC)c3)o2)nnc1-c1ccncc1 | 0 | 1 | 16 | 9.9* | 6 | x
O=C(CSc1nnc(Cc2ccccc2)n1-c1ccccc1)NNC(=O)Cc1ccccc1 | 0 | 4 | x | -1 | 0 | x
COc1ccccc1Cn1nnc2c(=O)[nH]c(C3CCN(C(=O)c4ccc(F)cc4)CC3)nc21 | 1 | -12 | x | -11 | -4 | -5
C=C(C)C1Cc2nc(N)nc(C)c2C1 (stereo not drawn) | -1 | -26 | x | -7 | -8 | -14
CCC(CC)C(=O)Nc1cccc(-c2nc3ccccc3o2)c1 | -1 | -18 | x | 2 | 8 | 61*
Cc1ccc(C(C(=O)NC(C)(C)C)N(Cc2ccc3c(c2)OCO3)C(=O)c2ccc(CN3CCOCC3)o2)o1 (stereo not drawn) | 1 | 4 | 18 | 15* | -2 | -11
O=C(NCCc1csc(-c2ccccc2)n1)c1cccs1 | -4 | -24 | x | -2 | -2 | 8
